These results are taken from ChEMBL document CHEMBL3813698, “Hydrophobic substituents increase the potency of salacinol, a potent α-glucosidase inhibitor from Ayurvedic traditional medicine 'Salacia'” (Bioorg Med Chem, 2016).

One assay addresses Maltase-glucoamylase (Homo sapiens, UniProt O43451). The assay can be described thus: Inhibition of human small intestine microsomal maltase using maltose as substrate incubated for 30 mins by glucose-oxidase method. Summed up:
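Enzyme was human small-intestinal microsome in 0.1 M maleate buffer (pH 6.0), with maltose as substrate. Test sample was dissolved in DMSO and diluted in maleate buffer. Sample, substrate and enzyme were incubated at 37 °C for 30 min, stopped by boiling for 2 min, and glucose measured by the glucose-oxidase method.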

In assay [1] the target is T1, Sucrase-isomaltase, intestinal (Rattus norvegicus, UniProt P23739). The assay can be described thus: Inhibition of rat small intestinal isomaltase using isomaltose as substrate incubated for 30 mins by glucose-oxidase method. Summed up:
(§1)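 Rat small-intestinal α-glucosidases in 0.1 M maleate buffer (pH 6.0). Test sample dissolved in DMSO, diluted with maleate buffer (10% DMSO in sample solution; 2.5% final). Substrate solution concentrations were maltose 74 mM (maltase), sucrose 74 mM (sucrase) and isomaltose 7.4 mM (isomaltase). Substrate, sample and enzyme were mixed at 37 °C for 30 min, stopped by 2 min boiling, and glucose read by glucose oxidase.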

Assay [2] is described as follows: Inhibition of rat small intestinal maltase using maltose as substrate incubated for 30 mins by glucose-oxidase method. The method in brief: as §1
The target of assay [3] is T1, Sucrase-isomaltase, intestinal. The assay is described as follows: Inhibition of rat small intestinal sucrase using sucrose as substrate incubated for 30 mins by glucose-oxidase method. The method in brief: as §1

As a reminder, the IC50 is the concentration that inhibits the measured activity by half. A high value points to weaker potency in that assay.

Maltase-glucoamylase, sequence (O43451 whole entry): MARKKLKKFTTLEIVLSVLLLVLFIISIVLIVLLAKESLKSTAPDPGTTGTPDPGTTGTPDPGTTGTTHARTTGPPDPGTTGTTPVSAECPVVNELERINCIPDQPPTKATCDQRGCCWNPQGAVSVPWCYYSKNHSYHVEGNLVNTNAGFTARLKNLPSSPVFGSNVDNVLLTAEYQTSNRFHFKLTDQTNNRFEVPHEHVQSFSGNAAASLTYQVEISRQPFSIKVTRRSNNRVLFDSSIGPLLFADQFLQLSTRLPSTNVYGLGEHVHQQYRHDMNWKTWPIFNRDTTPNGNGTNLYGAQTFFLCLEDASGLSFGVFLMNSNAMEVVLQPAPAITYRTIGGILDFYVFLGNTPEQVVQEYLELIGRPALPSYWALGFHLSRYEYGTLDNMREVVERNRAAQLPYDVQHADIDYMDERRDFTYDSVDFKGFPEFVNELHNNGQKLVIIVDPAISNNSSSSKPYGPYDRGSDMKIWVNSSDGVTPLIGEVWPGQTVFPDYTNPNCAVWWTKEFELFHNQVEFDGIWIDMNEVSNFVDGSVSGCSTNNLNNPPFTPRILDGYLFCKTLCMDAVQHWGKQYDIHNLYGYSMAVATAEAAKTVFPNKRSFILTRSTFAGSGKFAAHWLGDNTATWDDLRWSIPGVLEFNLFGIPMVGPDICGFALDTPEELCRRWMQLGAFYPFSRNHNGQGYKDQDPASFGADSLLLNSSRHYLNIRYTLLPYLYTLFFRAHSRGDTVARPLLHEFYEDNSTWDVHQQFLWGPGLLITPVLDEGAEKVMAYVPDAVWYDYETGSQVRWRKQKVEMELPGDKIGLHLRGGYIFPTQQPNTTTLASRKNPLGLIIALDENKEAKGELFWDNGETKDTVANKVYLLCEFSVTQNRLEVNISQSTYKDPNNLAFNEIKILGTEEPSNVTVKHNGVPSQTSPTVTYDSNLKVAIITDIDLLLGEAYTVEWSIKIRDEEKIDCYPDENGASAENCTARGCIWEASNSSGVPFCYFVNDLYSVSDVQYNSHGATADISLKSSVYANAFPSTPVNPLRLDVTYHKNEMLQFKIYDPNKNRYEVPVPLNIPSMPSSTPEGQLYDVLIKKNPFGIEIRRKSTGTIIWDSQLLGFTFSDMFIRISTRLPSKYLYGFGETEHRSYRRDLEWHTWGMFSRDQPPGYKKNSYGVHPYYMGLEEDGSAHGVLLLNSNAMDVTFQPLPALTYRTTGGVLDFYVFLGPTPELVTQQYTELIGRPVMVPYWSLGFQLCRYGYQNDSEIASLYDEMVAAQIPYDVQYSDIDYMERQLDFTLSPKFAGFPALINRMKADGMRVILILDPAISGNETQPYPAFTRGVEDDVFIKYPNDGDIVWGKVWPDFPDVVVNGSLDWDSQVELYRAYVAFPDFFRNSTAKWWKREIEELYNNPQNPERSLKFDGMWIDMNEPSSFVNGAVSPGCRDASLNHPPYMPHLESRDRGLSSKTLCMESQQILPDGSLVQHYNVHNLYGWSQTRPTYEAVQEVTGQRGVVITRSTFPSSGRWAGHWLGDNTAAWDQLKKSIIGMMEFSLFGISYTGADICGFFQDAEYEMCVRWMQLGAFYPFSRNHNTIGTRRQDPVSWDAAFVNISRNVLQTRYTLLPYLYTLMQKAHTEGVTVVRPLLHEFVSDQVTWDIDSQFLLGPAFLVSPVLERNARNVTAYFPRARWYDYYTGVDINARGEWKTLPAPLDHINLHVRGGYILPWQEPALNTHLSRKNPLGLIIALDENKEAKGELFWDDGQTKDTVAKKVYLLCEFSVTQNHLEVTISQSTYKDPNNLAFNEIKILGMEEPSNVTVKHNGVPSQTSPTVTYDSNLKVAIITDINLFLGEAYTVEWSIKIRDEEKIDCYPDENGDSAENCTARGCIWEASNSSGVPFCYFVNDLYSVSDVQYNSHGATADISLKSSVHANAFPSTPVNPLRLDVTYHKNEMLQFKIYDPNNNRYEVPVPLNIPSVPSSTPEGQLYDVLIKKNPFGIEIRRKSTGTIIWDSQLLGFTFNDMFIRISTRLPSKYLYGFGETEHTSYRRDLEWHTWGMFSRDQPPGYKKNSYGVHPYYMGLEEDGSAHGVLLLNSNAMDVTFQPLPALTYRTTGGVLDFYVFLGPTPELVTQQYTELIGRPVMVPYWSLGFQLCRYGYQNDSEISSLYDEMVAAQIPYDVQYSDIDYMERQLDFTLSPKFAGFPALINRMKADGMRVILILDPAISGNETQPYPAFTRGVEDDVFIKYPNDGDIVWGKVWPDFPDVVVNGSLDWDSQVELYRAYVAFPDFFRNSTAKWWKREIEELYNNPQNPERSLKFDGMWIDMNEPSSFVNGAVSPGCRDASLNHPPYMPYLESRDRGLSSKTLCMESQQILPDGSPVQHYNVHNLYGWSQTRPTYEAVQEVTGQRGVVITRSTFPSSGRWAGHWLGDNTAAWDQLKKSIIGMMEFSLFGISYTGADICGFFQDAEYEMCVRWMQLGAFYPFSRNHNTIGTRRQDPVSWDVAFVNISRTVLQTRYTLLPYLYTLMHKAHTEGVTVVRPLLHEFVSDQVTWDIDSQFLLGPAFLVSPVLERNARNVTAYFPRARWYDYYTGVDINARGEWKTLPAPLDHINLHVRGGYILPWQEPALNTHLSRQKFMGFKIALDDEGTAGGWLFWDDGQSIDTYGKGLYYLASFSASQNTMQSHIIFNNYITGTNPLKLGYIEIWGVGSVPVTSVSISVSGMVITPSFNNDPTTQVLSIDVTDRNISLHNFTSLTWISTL
T1 sequence (P23739 1-1013 limits assumed): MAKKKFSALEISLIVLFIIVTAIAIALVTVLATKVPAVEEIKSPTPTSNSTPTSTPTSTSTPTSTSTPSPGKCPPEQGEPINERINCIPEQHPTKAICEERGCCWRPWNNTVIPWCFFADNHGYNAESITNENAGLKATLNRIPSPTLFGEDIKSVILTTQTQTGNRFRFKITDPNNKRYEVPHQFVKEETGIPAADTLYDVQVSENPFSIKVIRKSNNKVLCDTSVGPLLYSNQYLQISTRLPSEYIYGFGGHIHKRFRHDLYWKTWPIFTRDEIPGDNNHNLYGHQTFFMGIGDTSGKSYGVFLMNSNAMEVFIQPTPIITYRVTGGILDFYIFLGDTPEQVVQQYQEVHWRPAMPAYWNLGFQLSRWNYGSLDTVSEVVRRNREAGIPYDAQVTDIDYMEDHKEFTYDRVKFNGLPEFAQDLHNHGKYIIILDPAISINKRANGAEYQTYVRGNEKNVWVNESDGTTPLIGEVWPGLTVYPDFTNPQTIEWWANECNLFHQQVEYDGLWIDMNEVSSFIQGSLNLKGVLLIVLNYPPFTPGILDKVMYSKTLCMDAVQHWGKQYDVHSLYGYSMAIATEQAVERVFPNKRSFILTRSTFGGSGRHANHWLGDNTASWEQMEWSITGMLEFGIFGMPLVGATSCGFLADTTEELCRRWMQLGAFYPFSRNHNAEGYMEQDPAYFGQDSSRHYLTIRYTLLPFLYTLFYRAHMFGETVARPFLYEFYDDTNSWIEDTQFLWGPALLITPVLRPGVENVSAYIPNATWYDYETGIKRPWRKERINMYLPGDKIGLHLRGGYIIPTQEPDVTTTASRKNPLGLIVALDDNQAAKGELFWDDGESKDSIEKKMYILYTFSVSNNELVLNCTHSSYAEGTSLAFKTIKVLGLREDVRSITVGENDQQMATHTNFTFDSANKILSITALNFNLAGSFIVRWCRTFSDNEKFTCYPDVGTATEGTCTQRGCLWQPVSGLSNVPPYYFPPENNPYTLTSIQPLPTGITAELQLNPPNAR
T1 sequence (P23739 1014-1841 limits assumed): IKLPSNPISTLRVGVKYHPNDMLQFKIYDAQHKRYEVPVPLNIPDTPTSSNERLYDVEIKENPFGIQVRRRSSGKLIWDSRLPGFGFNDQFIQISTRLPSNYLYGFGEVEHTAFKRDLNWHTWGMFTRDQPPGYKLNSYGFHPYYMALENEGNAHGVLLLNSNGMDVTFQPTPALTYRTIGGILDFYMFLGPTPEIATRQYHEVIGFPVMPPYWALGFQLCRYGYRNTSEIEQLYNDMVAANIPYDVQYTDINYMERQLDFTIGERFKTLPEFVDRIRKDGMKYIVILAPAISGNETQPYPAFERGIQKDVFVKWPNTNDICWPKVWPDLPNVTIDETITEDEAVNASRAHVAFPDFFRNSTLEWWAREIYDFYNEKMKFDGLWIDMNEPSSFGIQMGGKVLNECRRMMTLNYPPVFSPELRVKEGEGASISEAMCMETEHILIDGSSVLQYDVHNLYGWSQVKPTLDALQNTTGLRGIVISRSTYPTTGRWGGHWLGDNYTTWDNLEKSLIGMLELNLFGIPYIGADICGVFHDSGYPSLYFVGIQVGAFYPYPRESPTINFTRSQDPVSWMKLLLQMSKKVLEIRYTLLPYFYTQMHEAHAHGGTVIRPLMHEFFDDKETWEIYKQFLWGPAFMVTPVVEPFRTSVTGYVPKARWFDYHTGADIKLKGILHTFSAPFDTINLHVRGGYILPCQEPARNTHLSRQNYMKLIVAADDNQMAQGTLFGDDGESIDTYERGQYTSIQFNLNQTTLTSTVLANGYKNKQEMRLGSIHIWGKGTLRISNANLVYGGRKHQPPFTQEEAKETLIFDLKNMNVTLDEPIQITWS

Turning to `CC(C)(C)CO[C@@H](CO)[C@H](O)C[S+]1C[C@@H](O)[C@H](O)[C@H]1CO` (some centres undefined), the IC50 against Maltase-glucoamylase was 0.47 µM; in assay [1], 0.28 µM; in assay [2], 0.3 µM; in assay [3], 0.09 µM.

In the case of `CC(C)CO[C@@H](CO)[C@H](O)C[S+]1C[C@@H](O)[C@H](O)[C@H]1CO` (some centres undefined), the IC50 came to 0.69 µM at Maltase-glucoamylase, 0.34 µM in assay [1], 0.79 µM in assay [2] and 0.09 µM in assay [3].

In the case of `CO[C@@H](CO)[C@H](O)C[S+]1C[C@@H](O)[C@H](O)[C@H]1CO` (some centres undefined), the IC50 against Maltase-glucoamylase was 2 µM; in assay [1], 0.39 µM; in assay [2] it was 5.3 µM; in assay [3] it was 0.46 µM.

On to `CCCCCO[C@@H](CO)[C@H](O)C[S+]1C[C@@H](O)[C@H](O)[C@H]1CO` (some centres undefined), for which the IC50 is 1.5 µM at Maltase-glucoamylase, 0.47 µM in assay [1] and 0.5 µM in assay [3].

At Maltase-glucoamylase, `OCC(CO)N[C@H]1C[C@](O)(CO)[C@@H](O)[C@H](O)[C@H]1O` [VOGLIBOSE] yielded an IC50 of 1.3 µM.

Regarding `CCCCCCCO[C@@H](CO)[C@H](O)C[S+]1C[C@@H](O)[C@H](O)[C@H]1CO` (some centres undefined), the IC50 at Maltase-glucoamylase amounted to 0.64 µM; in assay [1], 0.25 µM; in assay [2] it was 0.8 µM; in assay [3], 0.24 µM.

`CCCCCCCCCCCCCO[C@@H](CO)[C@H](O)C[S+]1C[C@@H](O)[C@H](O)[C@H]1CO` (some centres undefined): the IC50 at Maltase-glucoamylase stood at 1.1 µM; in assay [1] it was 0.95 µM; in assay [2], 1.04 µM; in assay [3] it was 1.3 µM.

For the molecule `OCCN1C[C@H](O)[C@@H](O)[C@H](O)[C@H]1CO` [MIGLITOL], the IC50 in assay [2] is 8.2 µM.

Regarding `O=S(=O)([O-])O[C@@H](CO)[C@H](O)C[S+]1C[C@@H](O)[C@H](O)[C@H]1CO` (some centres undefined), the values for the IC50 in assay [1], in assay [2] and in assay [3] were 1.3 µM, 5.2 µM and 1.6 µM, respectively.

As to `CCO[C@@H](CO)[C@H](O)C[S+]1C[C@@H](O)[C@H](O)[C@H]1CO` (some centres undefined), the IC50 at Maltase-glucoamylase amounted to 0.96 µM; in assay [1], 0.27 µM; in assay [3] it was 0.12 µM.

With `OC[C@@H]1[C@@H](O)[C@H](O)C[S+]1C[C@@H](O)[C@@H](O)CO` (some centres undefined), the IC50 against Maltase-glucoamylase amounted to 9 µM; in assay [1], 0.3 µM; in assay [2] it was 8 µM; in assay [3], 1.3 µM.

For `O=[N+]([O-])c1ccccc1CO[C@@H](CO)[C@H](O)C[S@@+]1C[C@@H](O)[C@H](O)[C@H]1CO`, the IC50 against Maltase-glucoamylase was determined as 0.15 µM; in assay [1], 0.21 µM; in assay [2], 0.13 µM; in assay [3], 0.042 µM.
